From ChEMBL document CHEMBL2390899, “Synthesis of new 18F-radiolabeled silicon-based nitroimidazole compounds” (Bioorg Med Chem, 2013)

Key:
[1] = Lipophilicity, log D of the compound at pH 7.4; type: physicochemical; details: buffer
Rattus norvegicus [2] = organism: Rattus norvegicus; experiment: Biodistribution in Wistar rat bladder at 10 MBq after 90 mins by PET analysis; type: ADME, organism-based, Urinary bladder/Urine; details: in vivo, 1.5 h
Muscle tissue = experiment: Biodistribution in Wistar rat muscle at 10 MBq after 90 mins by PET analysis; type: ADME, organism-based; details: in vivo, 1.5 h
Heart = experiment: Biodistribution in Wistar rat heart at 10 MBq after 90 mins by PET analysis; type: ADME, organism-based; details: in vivo, 1.5 h
Liver = experiment: Biodistribution in Wistar rat liver at 10 MBq after 90 mins by PET analysis; type: ADME, organism-based; details: in vivo, 1.5 h
Intestine = experiment: Biodistribution in Wistar rat intestine at 10 MBq after 90 mins by PET analysis; type: ADME, organism-based; details: in vivo, 1.5 h
Rattus norvegicus [3] = organism: Rattus norvegicus; experiment: Biodistribution in Wistar rat femur bone at 10 MBq after 90 mins by PET analysis; type: ADME, organism-based, Bone element; details: in vivo, 1.5 h
[4] = Drug degradation in water at pH 7.4 by radio-HPLC and radio-TLC analysis; type: physicochemical; details: read-out: Drug degradation
Summary of the method: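 Decomposition of the 18F compound in water at pH 7.4 was followed by radio-HPLC and radio-TLC, read after 120 min.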

[5] = Metabolic stability in human plasma assessed as compound remaining after 2 hrs by radio-HPLC and radio-TLC analysis; type: ADME, cell-free; details: read-out: Stability
Summary of the method: (§1)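 The 18F-labelled compound was incubated in human plasma at 37 °C and monitored by radio-HPLC and radio-TLC for at least 120 min. The intact fraction and the half-life were obtained from this time course.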

[6] = Chemical stability of the compound in saline after 2 hrs at pH 5.5 by radio-HPLC and radio-TLC analysis; type: physicochemical; details: read-out: Stability
Summary of the method: (§2)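 Aqueous saline (pH 5.5) samples of the 18F compound were analysed by radio-HPLC and radio-TLC at 5, 15, 30, 60 and 120 min to follow hydrolysis of the Si–F bond. Hydrolysis was followed up to 180 min. Half-life was taken from the decay of intact tracer.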

[7] = Chemical stability of the compound in saline after 180 mins at pH 5.5 by radio-HPLC and radio-TLC analysis; type: physicochemical; details: buffer, pH 5.5, 3 h; summary of the method: as §2
[8] = Half life of the compound; type: physicochemical
[9] = Half life human plasma by radio-HPLC and radio-TLC analysis; type: ADME, cell-free; summary of the method: as §1
[10] = Half life of the compound in saline at pH 5.5 by radio-HPLC and radio-TLC analysis; type: physicochemical; summary of the method: as §2
[11] = Lipophilicity, log D of the compound at pH 4; type: physicochemical; details: buffer
[12] = Octanol-water partition coefficient, log P of the compound; type: physicochemical
Summary of the method: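 LogP was calculated as clogP with ChemDraw 11.0.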

**Q.** With `CC(C)(C)[Si]([18F])(c1cccc(C(=O)NCCn2ccnc2[N+](=O)[O-])c1)C(C)(C)C` as the compound, how does the logD [1] read?
**A.** 2.12

**Q.** And the SUV (Rattus norvegicus [2])?
**A.** 9.5%

**Q.** And the SUV (Muscle tissue)?
**A.** 0.3%

**Q.** What about the SUV (Heart) of the same compound?
**A.** 0.5%

**Q.** What about the SUV (Liver) of the same compound?
**A.** 7.3%

**Q.** And the SUV (Intestine)?
**A.** 6.5%

**Q.** And the SUV (Rattus norvegicus [3])?
**A.** 2.8%

**Q.** And the degraded [4]?
**A.** < 10%

**Q.** And the remaining at 2 h [5]?
**A.** 85%

**Q.** What about the remaining at 2 h [6] of the same compound?
**A.** 100%

**Q.** And the Stability [7]?
**A.** Stable

**Q.** With `O=[N+]([O-])c1nccn1CCC[Si]([18F])(c1cccc2ccccc12)c1cccc2ccccc12` as the compound, how does the half-life [8] read?
**A.** 2.17 h

**Q.** What does the source list for `O=[N+]([O-])c1nccn1CCOCCOCc1cn(CCC[Si]([18F])(c2cccc3ccccc23)c2cccc3ccccc23)nn1`?
**A.** half-life [9]: < 5 min; half-life [10]: 1 h

**Q.** With `O=C(Cn1ccnc1[N+](=O)[O-])NCCC[Si]([18F])(c1cccc2ccccc12)c1cccc2ccccc12` as the compound, how does the logD [11] read?
**A.** 0.12

**Q.** What about the half-life [9] of the same compound?
**A.** < 5 min

**Q.** What about the half-life [10] of the same compound?
**A.** 1 h

**Q.** Which P [12] does the source give for `O=C(Cn1ccnc1[N+](=O)[O-])NCC(F)(F)C(F)(F)F` here?
**A.** 5.7
